A short description of data set [1]: Cytotoxicity against human Huh7 cells after 3 days by WST-1 assay. Type of data set: cell-based, Huh-7. The essentials:
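Huh-5-2 cells seeded 5 × 10³/well in complete DMEM with G418. Serial compound dilutions in complete DMEM without G418 added 24 h after seeding. Cells proliferated three days at 37 °C, then cell number determined by WST-1 assay.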
A general note: Tetrazolium dyes change colour on reduction, which living cells bring about.

Data set [2] has as its system Hepatitis C virus. Description: Antiviral activity against HCV genotype1 infected in human Huh7 cells assessed as reduction of viral replication by steady-Glo luciferase assay. Type of data set: functional, organism-based, Hepacivirus hominis. The following applies: genotype 1, Huh-7. Summed up:
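Huh-5-2 cells (Huh-7 with subgenomic genotype 1 replicon, luc-ubi-neo) seeded 5 × 10³/well in complete DMEM with 500 µg/mL G418; after 24 h at 37 °C, 5% CO₂, medium refreshed with G418 and compounds added from DMSO stock. Four days at 37 °C, then luciferase read by Steady-Glo. EC50 is the concentration halving replication; three repeats, mean ± SD.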

Data set [3] is described as follows: Selectivity index, ratio of CC50 for human Huh7 cells to EC50 for HCV genotype1. Details: species or system Huh-7.

The structures appear in SMILES notation. Where only a bound is given, the exact number is not on record here.

One may read the CC50 as the concentration at which the toxic effect on the cells reaches its halfway point. High values mean better tolerance by the cells, low ones harm at low concentration. `Nc1ccn([C@@H]2O[C@H](CO)[C@](O)(CF)[C@H]2O)c(=O)n1` registered a CC50 at 72 h in data set [1] greater than 100 µM.

In general, EC50 refers to the concentration giving half of the maximal effect. Regarding `C[C@@]1(O)[C@H](O)[C@@H](CO)O[C@H]1n1cnc2c(N)ncnc21`, in data set [2], the EC50 is 0.3 µM.

For `CNc1ncnc2c1ncn2[C@@H]1O[C@H](CO)[C@](O)(CN=[N+]=[N-])[C@H]1O`, the EC50 in data set [2] was greater than 100 µM. Also, the CC50 at 72 h in data set [1] was greater than 100 µM.

For the compound `Nc1ncnc2c1ncn2[C@@H]1O[C@H](CO)[C@](O)(CO)[C@H]1O`, the EC50 in data set [2] came to 18.6 µM. In data set [1], the CC50 at 72 h stood at 37.3 µM. Moreover, the “Ratio CC50/EC50” value in data set [3] was determined as 2.

In the case of `[N-]=[N+]=NC[C@@]1(O)[C@@H](CO)O[C@@H](n2ccc(N)nc2=O)[C@@H]1O`, the EC50 in data set [2] is greater than 100 µM. Further, the CC50 at 72 h in data set [1] was greater than 100 µM.

Turning to `[N-]=[N+]=NC[C@@]1(O)[C@@H](CO)O[C@@H](n2cnc3c(O)ncnc32)[C@@H]1O`, in data set [2], the EC50 was greater than 100 µM. In addition, the CC50 at 72 h in data set [1] is greater than 100 µM.

In the case of `[N-]=[N+]=NC[C@@]1(O)[C@@H](CO)O[C@@H](n2cnc3c(N)ncnc32)[C@@H]1O`, the EC50 in data set [2] was determined as 11.8 µM. The compound further had a cytotoxic concentration (CC50) at 72 h in data set [1] of 12.3 µM. Moreover, the “Ratio CC50/EC50” value in data set [3] amounted to 1.

In turn, `CNc1ncnc2c1ncn2[C@@H]1O[C@H](CO)[C@](O)(CF)[C@H]1O` had a CC50 at 72 h in data set [1] greater than 100 µM.

As to `Nc1ncnc2c1ncn2[C@@H]1O[C@H](CO)[C@](O)(CF)[C@H]1O`, the EC50 in data set [2] came out at 15.3 µM. This compound also displayed a half-maximal cytotoxic concentration (CC50) at 72 h in data set [1] of 18.9 µM. Further, in data set [3], the “Ratio CC50/EC50” value turned out to be 1.2.

Take `CNc1ncnc2c1ncn2[C@@H]1O[C@H](CO)[C@](O)(CO)[C@H]1O`: the EC50 in data set [2] was found to be 37.8 µM. Moreover, it took 58.8 µM to reach half-maximal cytotoxicity in data set [1] (CC50 at 72 h). Moreover, the “Ratio CC50/EC50” value in data set [3] is recorded as 1.6.

(Values after ChEMBL document CHEMBL1177641, “Synthesis and anti-hepatitis C virus (HCV) activity of 3'-C-substituted-methyl pyrimidine and purine nucleosides” (Bioorg Med Chem, 2010).)
